# Assay results as given in ChEMBL document CHEMBL1124497, “Thromboxane A2 synthetase inhibitors. 2. Syntheses and activities of tetrahydronaphthalene and indan derivatives” (J Med Chem, 1989).
# Columns and labels:
# Type in all cases: functional
# [1] = system: Rattus norvegicus; assay: Increase in serum prostaglandin I2 levels in incubated whole blood from rats, 1 hr following 1 mg/kg p.o.; details: route oral
# Outline: (§1)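 Rats were dosed orally at 1 mg/kg with compound suspended in water; controls received vehicle. Whole blood was drawn from the external jugular vein under anesthesia at 1, 3 and 6 h, held on ice 15 min, then clotted at 37 °C for 1 h. Serum was separated at 1000g for 10 min. TXB₂, 6-keto-PGF₁α (the PGI₂ metabolite) and PGE₂ were measured by radioimmunoassay. Prostanoid enhancement is expressed as x-fold at 1 h.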
# [2] = system: Rattus norvegicus; assay: Inhibition of thromboxane B2 production in whole blood of rat 15 min after intravenous injection of compound at 0.1 mg/kg; details: 0.25 h
# Outline: (§2)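 The compound was given intravenously to rats in physiological saline; controls received vehicle. Whole blood was drawn from the external jugular vein under anesthesia at 15, 45 and 75 min. Samples were kept on ice 15 min, clotted at 37 °C for 1 h and centrifuged (1000g, 10 min). Serum TXB₂ was measured by radioimmunoassay and expressed as % inhibition.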
# [3] = system: Rattus norvegicus; assay: Inhibition of thromboxane B2 production in whole blood of rat 45 min after intravenous injection of compound at 0.1 mg/kg; details: 0.75 h; outline: as §2
# [4] = system: Rattus norvegicus; assay: Enhancement of prostaglandin E2 levels in serum of incubated whole blood at 1 hr after an oral dose of 1 mg/kg; outline: as §1
# [5] = system: Rattus norvegicus; assay: Inhibition of thromboxane B2 production in whole blood of rats, 6 hr after a peroral dose of 1.0 mg/kg; details: route oral; outline: as §1
# [6] = species: Rattus norvegicus; assay: In vitro inhibition of thromboxane A2 production in rat platelet-rich plasma.
# Outline: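 Citrated rat platelet-rich plasma (4 × 10⁷ platelets) was preincubated with compound for 1 min at room temperature with gentle shaking. Sodium arachidonate (final 0.5 mmol) started the reaction, which ran 5 min at room temperature with vigorous shaking. Indomethacin (final 0.1 mmol) stopped it. After centrifugation (1000g, 5 min), supernatant TXB₂ was measured by radioimmunoassay. IC₅₀ is the concentration giving 50% inhibition of TXB₂ production.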
# [7] = system: Rattus norvegicus; assay: Inhibition of thromboxane B2 production in whole blood of rats, 3h after a peroral dose of 1.0 mg/kg; details: route oral; outline: as §1
# [8] = system: Rattus norvegicus; assay: Inhibition of thromboxane B2 production in whole blood of rat 75 min after intravenous injection of compound at 0.1 mg/kg; details: 1.25 h; outline: as §2
# [9] = system: Rattus norvegicus; assay: Inhibition of thromboxane B2 production in whole blood of rats 1 hr following 1 mg/kg p.o.; details: route oral; outline: as §1
# [10] = system: Rattus norvegicus; assay: Inhibition of thromboxane A2 production in whole blood of rats, 4 hr after a peroral dose of 1.0 mg/kg; details: route oral
# [11] = system: Rattus norvegicus; assay: Inhibition of thromboxane B2 production in whole blood of rats, 1 hr after a peroral dose of 0.1 mg/kg; details: route oral
# [12] = system: Rattus norvegicus; assay: Inhibition of thromboxane A2 production in whole blood of rats, 4 hr after a peroral dose of 0.1 mg/kg; details: route oral
# [13] = system: Rattus norvegicus; assay: Inhibition of thromboxane B2 production in whole blood of rats, 4 hr after a peroral dose of 0.1 mg/kg; details: route oral
structure (smiles),measurement,setting,value
Cl.O=C(O)C1Cc2ccc(Cn3ccnc3)cc2C1 (stereo unspecified),x fold,[1],3.14
same,inhibition in vivo at 0.1 mg/kg,[2],58%
same,inhibition in vivo at 0.1 mg/kg,[3],46%
same,x fold,[4],7.27
same,inhibition in vivo at 1 mg/kg,[5],61%
same,IC50,[6],7200 nM
same,inhibition in vivo at 1 mg/kg,[7],75%
same,inhibition in vivo at 0.1 mg/kg,[8],32%
same,inhibition in vivo at 1 mg/kg,[9],87%
O=C(O)c1ccc(OCCc2cncs2)cc1,x fold,[1],3.14
same,inhibition in vivo at 1 mg/kg,[5],54%
same,IC50,[6],3800 nM
same,inhibition in vivo at 1 mg/kg,[7],83%
same,inhibition in vivo at 1 mg/kg,[9],88%
O=C(O)c1cccc2c1CCC2CCn1ccnc1 (stereo unspecified),IC50,[6],860 nM
same,inhibition in vivo at 1 mg/kg,[9],97%
O=C(O)/C=C/c1ccc(Cn2ccnc2)cc1 [OZAGREL],x fold,[1],2.5
same,inhibition in vivo at 0.1 mg/kg,[2],89%
same,inhibition in vivo at 0.1 mg/kg,[3],72%
same,x fold,[4],4.8
same,inhibition in vivo at 1 mg/kg,[5],11%
same,IC50,[6],4500 nM
same,inhibition in vivo at 1 mg/kg,[7],42%
same,inhibition in vivo at 0.1 mg/kg,[8],46%
same,inhibition in vivo at 1 mg/kg,[9],91%
O=C(O)c1ccc(OCCn2ccnc2)cc1 [DAZOXIBEN],x fold,[1],1.9
same,inhibition in vivo at 0.1 mg/kg,[2],25%
same,inhibition in vivo at 0.1 mg/kg,[3],6%
same,x fold,[4],3.91
same,inhibition in vivo at 1 mg/kg,[5],8%
same,IC50,[6],11000 nM
same,inhibition in vivo at 1 mg/kg,[7],21%
same,inhibition in vivo at 1 mg/kg,[9],50%
O=C([O-])c1ccc2c(c1)CC(Cc1cncs1)C2.[Na+] (stereo unspecified),x fold,[1],3.52
same,inhibition in vivo at 0.1 mg/kg,[2],77%
same,inhibition in vivo at 0.1 mg/kg,[3],62%
same,x fold,[4],9.55
same,inhibition in vivo at 1 mg/kg,[5],52%
same,IC50,[6],400 nM
same,inhibition in vivo at 1 mg/kg,[7],87%
same,inhibition in vivo at 0.1 mg/kg,[8],26%
same,inhibition in vivo at 1 mg/kg,[9],94%
O=C(O)CCCC/C=C(\c1ccccc1)c1cccnc1 [(E)-ISBOGREL],inhibition in vivo at 1 mg/kg,[10],80%
same,inhibition in vivo at 0.1 mg/kg,[11],75%
same,IC50,[6],250 nM
same,inhibition in vivo at 0.1 mg/kg,[12],40%
same,inhibition in vivo at 1 mg/kg,[9],96%
O=C([O-])c1ccc2c(c1)CCC(Cc1cncs1)C2.[Na+] (stereo unspecified),x fold,[1],2.55
same,inhibition in vivo at 0.1 mg/kg,[2],90%
same,inhibition in vivo at 0.1 mg/kg,[3],87%
same,x fold,[4],5.26
same,inhibition in vivo at 1 mg/kg,[5],78%
same,IC50,[6],140 nM
same,inhibition in vivo at 1 mg/kg,[7],88%
same,inhibition in vivo at 0.1 mg/kg,[8],75%
same,inhibition in vivo at 1 mg/kg,[9],93%
O=C(O)/C=C/c1ccc(Cc2cncs2)cc1,IC50,[6],1500 nM
same,inhibition in vivo at 1 mg/kg,[9],39%
Cl.O=C(O)c1ccc2c(c1)CC(Cn1ccnc1)CC2 (stereo unspecified),x fold,[1],1.99
same,x fold,[4],4.27
same,IC50,[6],5600 nM
same,inhibition in vivo at 1 mg/kg,[9],57%
Cl.O=C(O)c1cccc2c1CCCC2CCn1ccnc1 (stereo unspecified),x fold,[1],3.02
same,inhibition in vivo at 0.1 mg/kg,[2],79%
same,inhibition in vivo at 0.1 mg/kg,[3],74%
same,x fold,[4],5.88
same,inhibition in vivo at 1 mg/kg,[5],76%
same,IC50,[6],5400 nM
same,inhibition in vivo at 1 mg/kg,[7],93%
same,inhibition in vivo at 0.1 mg/kg,[8],64%
same,inhibition in vivo at 1 mg/kg,[9],93%
O=C([O-])C1CCc2cc(Cc3cncs3)ccc2C1.[Na+] (stereo unspecified),x fold,[1],2.65
same,x fold,[4],5.91
same,IC50,[6],1900 nM
same,inhibition in vivo at 1 mg/kg,[9],69%
O=C([O-])c1cccc2c1CCCC2CCc1cncs1.[Na+] (stereo unspecified),x fold,[1],2.68
same,inhibition in vivo at 0.1 mg/kg,[2],88%
same,inhibition in vivo at 0.1 mg/kg,[3],79%
same,x fold,[4],5.63
same,inhibition in vivo at 1 mg/kg,[5],86%
same,IC50,[6],370 nM
same,inhibition in vivo at 1 mg/kg,[7],93%
same,inhibition in vivo at 0.1 mg/kg,[8],67%
same,inhibition in vivo at 1 mg/kg,[9],97%
C/C(=C\c1ccc(Cc2cncs2)cc1)C(=O)O,IC50,[6],220 nM
same,inhibition in vivo at 1 mg/kg,[9],44%
Cl.O=C(O)c1ccc2c(c1)CCC(Cn1ccnc1)C2 (stereo unspecified),inhibition in vivo at 0.1 mg/kg,[13],76%
same,x fold,[1],2.91
same,inhibition in vivo at 0.1 mg/kg,[2],95%
same,inhibition in vivo at 0.1 mg/kg,[3],93%
same,x fold,[4],5.9
same,inhibition in vivo at 0.1 mg/kg,[11],85%
same,inhibition in vivo at 1 mg/kg,[5],88%
same,IC50,[6],1100 nM
same,inhibition in vivo at 1 mg/kg,[7],93%
same,inhibition in vivo at 0.1 mg/kg,[8],88%
same,inhibition in vivo at 1 mg/kg,[9],98%
Cc1c(Cn2ccnc2)c2ccccc2n1CCC(=O)O [DAZMEGREL],x fold,[1],2.26
same,inhibition in vivo at 0.1 mg/kg,[2],11%
same,inhibition in vivo at 0.1 mg/kg,[3],46%
same,x fold,[4],5.36
same,inhibition in vivo at 1 mg/kg,[5],40%
same,IC50,[6],12000 nM
same,inhibition in vivo at 1 mg/kg,[7],71%
same,inhibition in vivo at 0.1 mg/kg,[8],29%
same,inhibition in vivo at 1 mg/kg,[9],92%
C/C(=C\c1ccc(Cc2cccnc2)cc1)C(=O)O,x fold,[1],2.55
same,x fold,[4],3.87
same,inhibition in vivo at 1 mg/kg,[5],44%
same,IC50,[6],150 nM
same,inhibition in vivo at 1 mg/kg,[7],64%
same,inhibition in vivo at 1 mg/kg,[9],71%
Cl.O=C(O)C1CCc2cc(Cn3ccnc3)ccc2C1 (stereo unspecified),x fold,[1],2.22
same,x fold,[4],4.79
same,inhibition in vivo at 1 mg/kg,[5],49%
same,IC50,[6],1400 nM
same,inhibition in vivo at 1 mg/kg,[7],69%
same,inhibition in vivo at 1 mg/kg,[9],88%
Cl.O=C(O)c1ccc2c(c1)CC(Cn1ccnc1)C2 (stereo unspecified),x fold,[1],3.57
same,inhibition in vivo at 0.1 mg/kg,[2],73%
same,inhibition in vivo at 0.1 mg/kg,[3],60%
same,x fold,[4],6.93
same,inhibition in vivo at 1 mg/kg,[5],74%
same,IC50,[6],6600 nM
same,inhibition in vivo at 1 mg/kg,[7],90%
same,inhibition in vivo at 0.1 mg/kg,[8],51%
same,inhibition in vivo at 1 mg/kg,[9],95%
O=C(O)c1ccc2c(c1)CCCC2CCn1ccnc1 (stereo unspecified),x fold,[1],3.38
same,inhibition in vivo at 0.1 mg/kg,[2],84%
same,inhibition in vivo at 0.1 mg/kg,[3],53%
same,x fold,[4],10.05
same,inhibition in vivo at 1 mg/kg,[5],28%
same,IC50,[6],14000 nM
same,inhibition in vivo at 1 mg/kg,[7],59%
same,inhibition in vivo at 0.1 mg/kg,[8],46%
same,inhibition in vivo at 1 mg/kg,[9],93%
